Our source for the inhibition and Ki values is ChEMBL document CHEMBL2010709, “Pinophilins A and B, inhibitors of mammalian A-, B-, and Y-family DNA polymerases and human cancer cell proliferation” (J Nat Prod, 2012).

Activity calls are given as the source filed them. The calls are words filed in the database; no cut-off is given here.

For test [1], the species on record is Bos taurus. In words: Competitive inhibition of calf DNA polymerase alpha using dTTP as substrate up to 30 uM by Lineweaver-Burk plot analysis. A digest of the protocol:
(§1)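 Kinetics ran in the standard pol assay at 37 °C for 60 min. Either poly(dA)/oligo(dT)18 (A/T = 2/1) or dTTP was varied, with inhibitor at 0, 10, 20 and 30 μM. Km and Vmax came from Lineweaver–Burk plots and Ki from Dixon plots. Pol α was purified from calf thymus by immunoaffinity chromatography.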

The species named for test [2] is Bos taurus. In words: Non-competitive inhibition of calf DNA polymerase alpha using ploy(dA)/oligo(dT)18 as substrate up to 30 uM by Lineweaver-Burk plot analysis. A digest of the protocol: as §1
Test [3] deals with T1, DNA polymerase kappa (Homo sapiens, UniProt Q9UBT6).
T1 sequence (Q9UBT6 whole entry): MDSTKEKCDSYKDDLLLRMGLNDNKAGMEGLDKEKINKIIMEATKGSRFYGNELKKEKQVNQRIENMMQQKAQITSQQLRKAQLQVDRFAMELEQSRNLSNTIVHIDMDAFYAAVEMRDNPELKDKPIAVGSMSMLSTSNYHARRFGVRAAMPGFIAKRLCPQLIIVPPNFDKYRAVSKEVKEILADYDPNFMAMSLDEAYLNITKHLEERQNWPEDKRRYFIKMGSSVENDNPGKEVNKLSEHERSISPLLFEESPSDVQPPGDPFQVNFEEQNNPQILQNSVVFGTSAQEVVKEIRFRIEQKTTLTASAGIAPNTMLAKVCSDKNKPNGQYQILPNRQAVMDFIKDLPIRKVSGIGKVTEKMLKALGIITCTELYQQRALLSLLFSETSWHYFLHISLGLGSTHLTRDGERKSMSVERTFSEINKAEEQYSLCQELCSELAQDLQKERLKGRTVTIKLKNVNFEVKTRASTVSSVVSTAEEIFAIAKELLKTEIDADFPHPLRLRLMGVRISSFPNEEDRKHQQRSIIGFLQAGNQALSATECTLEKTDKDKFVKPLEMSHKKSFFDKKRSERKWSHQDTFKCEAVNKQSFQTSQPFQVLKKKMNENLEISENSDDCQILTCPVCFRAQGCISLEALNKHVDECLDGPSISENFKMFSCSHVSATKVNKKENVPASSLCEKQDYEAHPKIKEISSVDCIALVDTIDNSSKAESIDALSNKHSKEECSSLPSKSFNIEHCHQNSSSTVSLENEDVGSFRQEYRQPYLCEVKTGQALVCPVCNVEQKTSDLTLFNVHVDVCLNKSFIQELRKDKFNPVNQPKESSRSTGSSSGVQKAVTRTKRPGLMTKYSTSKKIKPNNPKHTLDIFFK
Briefly: Competitive inhibition of human C-terminal-His6-tagged DNA polymerase kappa expressed in Escherichia coli using dTTP as substrate by Dixon plot analysis. A digest of the protocol: as §1

Test [4] has as its target T1, DNA polymerase kappa. Briefly: Non-competitive inhibition of human C-terminal-His6-tagged DNA polymerase kappa expressed in Escherichia coli using ploy(dA)/oligo(dT)18 as substrate by Dixon plot analysis. The procedure, abridged: as §1

Usually Ki stands for a dissociation constant, usually derived from enzyme kinetics or from competition with a known ligand. Low readings indicate a stronger hold on the target, high ones a looser hold on the target. Take `C/C=C/C1=CC2=CC(=O)[C@@](C)(OC(=O)c3c(C)cc(O)cc3O)[C@@H](O)[C@@H]2CO1` [PINOPHILIN A]: the inhibition result in the test filed under Bos taurus [1] and in the test filed under Bos taurus [2] was “Active” each time. The inhibitory constant (Ki) is 9.85 µM at DNA polymerase kappa [3] and 18.1 µM on DNA polymerase kappa [4].
